Assay results from ChEMBL document CHEMBL1157562, “Piperazinyl glutamate pyridines as potent orally bioavailable P2Y12 antagonists for inhibition of platelet aggregation” (J Med Chem, 2010).

Tests used:
P2Y purinoceptor 12 = P2Y purinoceptor 12 (Homo sapiens, UniProt Q9H244); test: Displacement of [33P]ADP from human recombinant P2Y12 receptor expressed in CHO cells; format: cell-based
Outline: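 Washed membranes from CHO cells expressing synthetic human P2Y12, incubated 1 h at room temperature with 0.2 nM 33P-MeSADP in 50 mM Tris/100 mM NaCl/1 mM EDTA. Compound was tested as a 7-point 3-fold series in triplicate. Nonspecific binding was defined with 300 nM 2-MeSADP, followed by filtration.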

[1] = Antiplatelet aggregation activity against adenosine diphosphate-induced human platelet rich plasma assessed as inhibition of platelet aggregation by turbidimetric method; format: functional; conditions: Homo sapiens, Platelet, Plasma
Outline: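 Human PRP, prepared by two-step centrifugation and adjusted to 330 000 platelets/μL with PPP. Compound was preincubated 5 min at 37 °C in 0.5% DMSO, then 20 μM ADP was added. OD626 was read kinetically for 15 min at 37 °C with mixing between reads.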

Chain of P2Y purinoceptor 12 (Q9H244 whole entry): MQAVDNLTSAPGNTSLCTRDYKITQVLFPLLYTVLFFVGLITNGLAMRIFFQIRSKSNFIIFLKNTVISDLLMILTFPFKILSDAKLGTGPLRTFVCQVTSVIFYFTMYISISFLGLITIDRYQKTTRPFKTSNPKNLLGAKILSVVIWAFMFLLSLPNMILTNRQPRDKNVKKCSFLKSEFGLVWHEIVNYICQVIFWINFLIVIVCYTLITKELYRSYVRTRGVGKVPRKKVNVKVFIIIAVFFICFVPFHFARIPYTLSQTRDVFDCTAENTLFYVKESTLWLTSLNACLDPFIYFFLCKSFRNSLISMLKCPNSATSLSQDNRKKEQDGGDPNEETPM

SMILES | Ki (P2Y purinoceptor 12) [µM] | IC50 [1] [µM]
COCC(=O)N1CCN(C(=O)[C@H](CCC(=O)O)NC(=O)c2cccc(-c3ccccc3)n2)CC1 | > 3.59 | > 100
CCOC(=O)N1CCN(C(=O)[C@H](CCC(=O)O)NC(=O)c2cc(N(C)C)cc(-c3ccccc3)n2)CC1 | 0.045 | > 100
CCOC(=O)N1CCN(C(=O)CNC(=O)c2cc(-c3ccccc3)cc(-c3ccccc3)n2)CC1 | 0.733 | > 50
CCOC(=O)N1CCN(C(=O)[C@H](CCC(=O)O)NC(=O)c2cccc(-c3ccccc3)c2)CC1 | 3.64 | > 100
CCCCCCOC(=O)N1CCN(C(=O)[C@H](CCC(=O)O)NC(=O)c2cccc(-c3ccccc3)n2)CC1 | – | 19
O=C(O)CC[C@H](NC(=O)c1cccc(-c2ccccc2)n1)C(=O)N1CCN(C(=O)OCC(F)(F)F)CC1 | 0.094 | > 100
COCCOC(=O)N1CCN(C(=O)[C@H](CCC(=O)O)NC(=O)c2cccc(-c3ccccc3)n2)CC1 | 0.492 | > 100
CCOC(=O)N1CCN(C(=O)CNC(=O)c2cccc(-c3ccccc3)n2)CC1 | 1.61 | > 100
CCCCCOC(=O)N1CCN(C(=O)[C@H](CCC(=O)O)NC(=O)c2cc(NC(=O)C3CCOCC3)cc(-c3ccccc3)n2)CC1 | 0.0085 | > 10
CCCCNC(=S)N1CCN(C(=O)[C@H](CCC(=O)O)NC(=O)c2cccc(-c3ccccc3)n2)CC1 | 0.008 | 56
CCCC(=O)N1CCN(C(=O)[C@H](CCC(=O)O)NC(=O)c2cccc(-c3ccccc3)n2)CC1 | 3.1 | > 100
CCCNC(=O)N1CCN(C(=O)[C@H](CCC(=O)O)NC(=O)c2cccc(-c3ccccc3)n2)CC1 | 0.277 | > 100
CCCCOC(=O)N1CCN(C(=O)[C@H](CCC(=O)O)NC(=O)c2cccc(-c3ccccc3)n2)CC1 | – | 28
CCCCCOC(=O)N1CCN(C(=O)[C@H](CCC(=O)O)NC(=O)c2cccc(-c3ccccc3)n2)CC1 | – | 15
CCCNC(=S)N1CCN(C(=O)[C@H](CCC(=O)O)NC(=O)c2cccc(-c3ccccc3)n2)CC1 | 0.042 | 81
CCCCCCCCOC(=O)N1CCN(C(=O)[C@H](CCC(=O)O)NC(=O)c2cccc(-c3ccccc3)n2)CC1 | – | > 100
CC(C)(C)CCOC(=O)N1CCN(C(=O)[C@H](CCC(=O)O)NC(=O)c2cccc(-c3ccccc3)n2)CC1 | 0.042 | > 100

SMILES | Ki (P2Y purinoceptor 12) [µM] | IC50 [1] [µM]
CCCCCCCOC(=O)N1CCN(C(=O)[C@H](CCC(=O)O)NC(=O)c2cccc(-c3ccccc3)n2)CC1 | – | 56
CCOC(=O)N1CCN(C(=O)[C@H](CCC(=O)O)NC(=O)c2ccccn2)CC1 | > 5.4 | > 100
O=C(O)CC[C@H](NC(=O)c1cccc(-c2ccccc2)n1)C(=O)N1CCN(C(=O)c2ccccc2)CC1 | 1.88 | > 100
CCOC(=O)N1CCN(C(=O)[C@H](CCC(=O)O)NC(=O)c2nccc(-c3ccccc3)n2)CC1 | 1.19 | 74
CCOC(=O)N1CCN(C(=O)[C@H](CCC(=O)O)NC(=O)c2cc(-c3ccccc3)cc(-c3ccccc3)n2)CC1 | 0.015 | 76
CCOC(=O)N1CCN(C(=O)[C@H](CCC(=O)O)NC(=O)c2cc(-c3ccccc3)nc(-c3ccccc3)c2)CC1 | 0.484 | > 50
O=C(O)CC[C@H](NC(=O)c1cccc(-c2ccccc2)n1)C(=O)N1CCN(C(=O)OCC2CCC2)CC1 | 0.028 | > 100
CCCCCNC(=S)N1CCN(C(=O)[C@H](CCC(=O)O)NC(=O)c2cccc(-c3ccccc3)n2)CC1 | 0.006 | 42
CCCCCS(=O)(=O)N1CCN(C(=O)[C@H](CCC(=O)O)NC(=O)c2cccc(-c3ccccc3)n2)CC1 | > 3.59 | > 100
Cc1cccc(N2CCN(C(=O)[C@H](CCC(=O)O)NC(=O)c3cc(-c4ccccc4)cc(-c4ccccc4)c3)CC2)c1 | 1.43 | > 100
CCCCNC(=O)N1CCN(C(=O)[C@H](CCC(=O)O)NC(=O)c2cccc(-c3ccccc3)n2)CC1 | 0.613 | > 100
CCCS(=O)(=O)N1CCN(C(=O)[C@H](CCC(=O)O)NC(=O)c2cccc(-c3ccccc3)n2)CC1 | > 3.59 | > 100
Cc1cccc(N2CCN(C(=O)[C@H](CCC(=O)O)NC(=O)c3cccc(-c4ccccc4)n3)CC2)c1 | – | > 100
CCCCOC(=O)N1CCN(C(=O)[C@H](CCC(=O)O)NC(=O)c2cc(N(C)CCOC)cc(-c3ccccc3)n2)CC1 | 0.004 | > 100
CCCCCOC(=O)N1CCN(C(=O)[C@H](CCC(=O)O)NC(=O)c2cc(NC(=O)CN3CCOCC3)cc(-c3ccccc3)n2)CC1 | 0.003 | > 10
CCCCCCNC(=O)N1CCN(C(=O)[C@H](CCC(=O)O)NC(=O)c2cccc(-c3ccccc3)n2)CC1 | 0.054 | > 100
